Test system: MS2 coat protein
Assay: apparent Kd, MS2 coat protein; higher = weaker binding; RNA-MaP array; FMN 200 µM where present
In short: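 Stalled E. coli RNA polymerase transcribed the designs on Illumina sequencing-chip clusters. SNAP-549-labelled MS2 coat protein was titrated from 0.7 or 1.5 nM, doubling to 3 µM, without and then with constant ligand, in 100 mM Tris-HCl pH 7.5, 80 mM KCl, 4 mM MgCl2, BSA, DTT, yeast tRNA and Tween-20. Per-cluster binding curves were fitted to green signal normalised to red-channel RNA signal and control-cluster median Fmax. The apparent Kd is the median of the filtered fits.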

[1] = designed as: OFF switch for flavin mononucleotide, no ligand
[2] = ligand present: flavin mononucleotide, designed as: OFF switch for flavin mononucleotide
[3] = designed as: ON switch for flavin mononucleotide, no ligand
[4] = ligand present: flavin mononucleotide, designed as: ON switch for flavin mononucleotide

| Sequence | apparent Kd [1] [nM] | apparent Kd [2] [nM] | apparent Kd [3] [nM] | apparent Kd [4] [nM] |
| --- | --- | --- | --- | --- |
| UAGGUGGAAGGAUAUACAUAUGGCCUAUGAGAUACUUCACGACAUGAGGAUCACCCAUGUAGAAGGUCUACCGU | 17.9 | 39.4 |  |  |
| GAACGCCUAGGAUAUACAUGAGGAUCACCCAUGUCGCCCAGUCCUGGAGUGACCUCUAGUAGAAGGAGGAAUAA | 480 | 135 |  |  |
| CUGAUGUUAGGAUAUCAGGUUGCGCGCGAAGGCACGCAGCAUGAGAAGGAACAUGAGGAUCACCCAUGUGACGA | 40.6 | 132 |  |  |
| GACCGCGAGGAAGGAUAUGGAGCCUUAAAGGCUCCAGAAGGUCCAUAAAGGACAUGAGGAUCACCCAUGUGGUGAGAAGCGGUC |  |  | 1720 | 201 |
| AAGUCGUGAGGAUAUACAUGGAUAUACAUUUAUGUAAAACUACAUGAGGAUCACCCAUGUAGAAGGCACGAAUA | 50.7 | 128 |  |  |
| GCGUAAUAGGUGUAGCUAGUCGUACAAGAAGGGUGGAGAACAUGAGGAUCACCCAUGUGGUCUAUACAGGAUAUUGUUAUACGC |  |  | 176 | 30.5 |
| CCUAUGUGAGGAUAUGGUGUUGGCCACAGGGAAAAGGUCCUCCAGAAGGCACAUGAGGAUCACCCAUGUCGUGG | 116 | 127 |  |  |
| AUGAGUGUAAUGAUAGAGCCACUGCAGGAUAUCACAUGAGGAUCACCCAUGUGUCAGCCUCGGAGUGAGAAGGGCGGUUUCUUA | 5.65 | 9.7 |  |  |
| UUACUACAUGAGGAUCACCCAUGUCAGGAUAUUGGAUAUGCCUUGGAAUACGUGUUUACAAGAAGGGACUAUAU | 23.4 | 21.4 |  |  |
| UUUUAACUACAAUUACAUGAGGAUCACCCAUGUUUUGGGAUGCAGGAUAUGUGGUAUAUUAAUUAACAGAAGGGCAAUAAUUAA |  |  | 57.6 | 46.4 |
| UUUAAUUAGUAAGGAUAUACUAGUGAUUAGCUUGUAGAAGGUACAGUCUUAUGUAUAACAAAUUAACAUGAGGAUCACCCAUGU |  |  | 10.6 | 7.99 |
| GCGCGCGUUGUGAGGAUAUUGUGUGUGAAAGCGCGCGAGAAGGCACAUGAGGAUCACCCAUGUAAGGUGUGUGU | 455 | 392 |  |  |
| GUACUACAUGAGGAUCACCCAUGUACAAAUGUACGAGGAUAUGCAUGGACGAAAGUUGGUGCAGAAGGCGUAGUAC |  |  | 24.9 | 24 |
| AUUUGAAUCGUAGGAUAUCGCUUAAAUUUACCACGAGAAGGACGAACAUGAGGAUCACCCAUGUAACAUGGUGAAGAUAAUUUG | 31.6 | 120 |  |  |
| AUUAAACAUGAGGAUCACCCAUGUCAACAAAGUCGAGGAUAUGGGCAAAUAAAAUAAGUACCAGAAGGCGAAUAAU |  |  | 113 | 24.2 |
| AAGCGAGGGACAGGAUAUGCAGCGAAACUCGCCGCAGAAGGGUCGACAUGAGGAUCACCCAUGUCCUUACGCUCCAAGUAGUGG |  |  | 232 | 299 |
| GUGGACGUCGUAGGAUAUGUAGGAUAUUCCUACAUGAGGAUCACCCAUGUUGACAUGGAAGAAGGACAGAAGGACGAUGUCCAU |  |  | 262 | 4.51 |
| UUGGUCAGUCAGAAGGCUACAUUACAUGAGGAUCACCCAUGUCAAAAGUAGAGGAUAUGAAGUUCGCCAUGGUAAGAGCCUGUC |  |  | 34.7 | 6.26 |
| UUGGUUCUCGUAGGAUAUGUAGGAUAUGCCUACAUGAGGAUCACCCAUGUUCGCAUGGCAGAAGGACAGAAGGACGAUCACCAU |  |  | 378 | 17.3 |
| UUUGGGUGGCUGGAGGAUAUUCUUGUGGUUACAUGAGGAUCACCCAUGUGUCGCGCGGUGCGCGAGGAGAAGGCUGGCGGCCGUU |  |  | 411 | 128 |
| GUAGCAUAAUCAGGAUAUUCAGCGAAUAGAUAGACAUGAGGAUCACCCAUGUGGCGAAAGCCUAGGGAGAAGGGAUAAUGCUAC |  |  | 200 | 35.8 |
| ACAUGCAUAGCGAUAUGAUCGAGAGAUCAUGUCGCAAAAUUUAGAAGGACAUGAGGAUCACCCAUGUAGGAUAUGGGAGCAUGA |  |  | 43.8 | 12.9 |
| GUAGCAAUCGGAGGAUAUUCAUACCGGAAACGGACAUGAGGAUCACCCAUGUCGCGAAAGCGUUGGGAGAAGGCCGAUUGCUAC |  |  | 220 | 21.3 |
| UUUUUACAUGAGGAUCACCCAUGUCAGGAUAUCGUUAUAUUUUAUUAUUUUAUUUUUUCGAGAAGGGACUAUUA | 90.3 | 58.6 |  |  |
| UUAUGAGAGCAGGAUAUCUUAUAUGUGUAUUAAAGAGAAGGGCUCACAUGAGGAUCACCCAUGUGGUCCUAGAU | 44.2 | 309 |  |  |
| UCAAUUUUGCGAGGAUAUCGACCAUUCCUCUUUACAUGAGGAUCACCCAUGUUCUUUUUCUACAACGAGAAGGCGCUCAUAGUU | 55.5 | 67.1 |  |  |
| UUAGAAAUGUUAGGAUAUUAAUAUUUUUUUAGUAUGAUCUACAUGAGGAUCACCCAUGUUAAAAUUAAGAAGGAACAUUUUAUU | 69.7 | 56.9 |  |  |
| GCCAUCGCAUGAGGAUAUCCUCAGCUUUGCUGAGGAGAAGGCAUGUCAAUAGACAUGAGGAUCACCCAUGUAGUUAAGAUGGCA |  |  | 692 | 81.3 |

| Sequence | apparent Kd [1] [nM] | apparent Kd [2] [nM] | apparent Kd [3] [nM] | apparent Kd [4] [nM] |
| --- | --- | --- | --- | --- |
| GCUGCAUAGGCAGGAUAUGCAAUAAUUCGAAUAAAAUAUAACGAAUUAACAUGAGGAUCACCCAUGUAGAAGGGCCUGUGCAGC | 5.51 | 4.99 |  |  |
| GUGUACAGAGGAUAUACAUGAGCUAGGAAACUAGCAACUUCACAUGAGGAUCACCCAUGUAGAAGGCUGUACAC | 26 | 128 |  |  |
| GUUAGUUAAGGAUAUACUGGGAGCUGCGGCGUCUCGCCGCAACAUGAGGAUCACCCAUGUAGAAGGUGACCAUU | 320 | 229 |  |  |
| GAUUCACAUGAGGAUCACCCAUGUGAGGAUAUAGUGCAGGAGGCGGAUAUCCACCUCUCUAGAAGGCACACGGG | 21.8 | 24.1 |  |  |
| AGAAUGGGCGAGAAGGGAGUACAUGAGGAUCACCCAUGUGGUUCAUGGUGCUCAGGAUAUCGAUAGACCAAGGAGCGUCUUUGG | 20.1 | 140 |  |  |
| GCCGAAGGAGGAUAUACACCCGGUGGCAAAACGCCGGCUCGACAUGAGGAUCACCCAUGUAGAAGGCCUGUGGU | 16.4 | 18 |  |  |
| GGAUCGAGUGUGAGGAUAUGCAGGUCCUUGGAUCUGCAGAAGGCACAUGAGGAUCACCCAUGUGGAAACGGUCC | 64.2 | 567 |  |  |
| GCGUAUAUAUGAUUUAUUUAACAGUCAGAAGGUGAGAAGACGACAUGAGGAUCACCCAUGUUAUUCAAGGAUAUGAUAAUGCGC |  |  | 24.9 | 11.4 |
| AGCUGUGGCCGAGGAUAUCUAACAAUCCCAACCGAAAUAUAAUCGGACAUGAGGAUCACCCAUGUAGAGAAGGCGGUCUCAGCA | 208 | 329 |  |  |
| UGGUACUAGGGAGGAUAUGGGAAGAUACAUGAGGAUCACCCAUGUCUAAGAAUGCCGAGAGGCAACUAGAAGGCCCUAGUACCU |  |  | 98.3 | 496 |
| GGAGGGACAGCAGGAUAUGAGUGGGACGCACUGUGUACGCGGGUGUGGAUGUCAGAAGGGCUGACAUGAGGAUCACCCAUGUAA |  |  | 114 | 55.4 |
| AAUAAUGAUAAGGAUAUCACUAGCCUCGGCUAGUGAGAAGGUAUCACAUGAGGAUCACCCAUGUGUUCCAAUAA | 16.1 | 40.3 |  |  |
| CUUUGGUCAGGAUAUGGUGGGCUGGUCGCGCGGCCGGGUGGCCAGAAGGGACAUGAGGAUCACCCAUGUACGGC | 35.5 | 59.7 |  |  |
| CUGAUGUGAGGAUAUGUGAUCUGCCUUCUAUGUAGAUGAUCACAGAAGGCACAUGAGGAUCACCCAUGUAGAUC | 85.9 | 94.3 |  |  |
| GAUCCACAUGAGGAUCACCCAUGUGAGGAUAUGUCCAUAUUCGGCAAAUCGGAUAUGGACAGAAGGCACACCGG | 120 | 47.4 |  |  |
| AAUUAUUUAUGAGGAUAUUGUGGUGAAACACCACAAGAAGGCAUGAUACACAUGAGGAUCACCCAUGUGAGCCUUAUGCAUAUA | 20.3 | 115 |  |  |
| CUUAGUUUGUAGAAGGGUGACAUGAGGAUCACCCAUGUGCGUCUCCUGAAAGACCAGGGUACGCCACAGGAUAUACAAAGUAAG |  |  | 42.7 | 47.7 |
| UCCUUCUGUUGAGGAUAUGUAAGACAGCGGCUGCUAUUGCGGCCCGCUGAUACAGAAGGCAACAUGAGGAUCACCCAUGUUCAA | 22.9 | 163 |  |  |
| CUGCGGUAGGAGAAGGACGGCGGGUUAUUUUCGUACAUGAGGAUCACCCAUGUAGGAUAUCCUACCUCAGGCGGCCUACUACAG | 19.9 | 30 |  |  |
| GAAUAUUGGAUAAACAUGAGGAUCACCCAUGUAACUAGACAUGAGGAUAUGGAUUCUAAUUGGAUCCAGAAGGUAUCAAUAUUC |  |  | 199 | 227 |
| UUGGACAGCUAGAGCUGCUAAGUACAUGAGGAUCACCCAUGUCAGGAUAUCCUUCCGCAAUGCGAGGAGAAGGGACAGGGUCCC | 75.4 | 179 |  |  |
| GCAUACUAAGGAUAUACAUGAGGAUCACCCAUGUUGCCAAAUGGCAGCAUCACCUGGAGUAGAAGGUAGAUGUA | 35 | 33.3 |  |  |
| ACAUGAGGAUCACCCAUGUUAUCAGGGACUUCAAUUAUUUGUAGAAGGCUGUUUUCUUGUUAGUCAGAGGAUAUACAAUUAAAU | 12.7 | 14.2 |  |  |
| AAAAAACAUGAGGAUCACCCAUGUGAGGAUAUCGAAAAGUCAAAGAAAAAGACGAAAACGAGAAGGCACAAAAA | 53.8 | 65.8 |  |  |
| AAAUACCGGUGAGGAUAUUUUUAAUAGAACUUUAUGAUAUACAUGAGGAUCACCCAUGUUACUUUAAAGAAGGCAUCGGAUAAA | 17.5 | 15.8 |  |  |
| CAUCAUGCGUCUAAGGAUAUGUCUCACAAGACAUGAGGAUCACCCAUGUAGAAUAAAUAAAUGAUGCAGAAGGUGGAGCGCAUGC |  |  | 343 | 57.4 |
| UGGUCAUCAUCAGGAUAUUAACGUGGGCUACAUUAAGAAGGGAUAGUGGGAGAGGAUGUGAAACAUGAGGAUCACCCAUGUUGU |  |  | 13.3 | 10.6 |
